Active and inactive are the calls of the source. The calls are words filed in the database; no cut-off is given here. Bounds are passed on as bounds.

Data set [1] has as its target C-X-C chemokine receptor type 4 (Homo sapiens) (UniProt P61073). In words: Competitive inhibition of biotinylated TN14003 binding to CXCR4 in human MDA-MB-231 cells preincubated for 10 mins followed by biotinylated-TN14003 addition measured after 30 mins by streptavidin-rhodamine staining based fluorescence microscopic analysis. In kind it is cell-based. An outline of the steps: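 MDA-MB-231 cells, 2 × 10⁴ per well, seeded two days ahead. Compound (1, 10, 100 or 1000 nM) added for 10 min at room temperature, then fixed in ice-cold 4% paraformaldehyde and rehydrated in PBS. Biotinylated TN14003 0.05 μg/mL for 30 min at RT, PBS washes, streptavidin-rhodamine (1:150) 30 min at RT. Read by fluorescence microscopy. EC = lowest concentration reducing rhodamine staining versus control.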

Data set [2] shares this target. In words: Inhibition of CXCR4-mediated chemotaxis in human MDA-MB-231 cells assessed as reduction in CXCL12alpha-induced cell invasion at 100 nM incubated for 22 hrs by hematoxylin/eosin dye-based matrigel assay relative to control. An outline of the steps: (§1)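 Matrigel invasion chamber with MDA-MB-231 cells. Compound (100 nM) added to cells before seeding in the top chamber; CXCL12α 200 ng/mL in the bottom chamber as chemoattractant, serum-free medium. Incubated 22 h. Non-invading cells swabbed off; invaded cells fixed in methanol and H&E stained, then counted. Inhibition relative to untreated invasion.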

For data set [3], the system named is Mus musculus. In words: Antiinflammatory activity in C57BL/6J mouse assessed as inhibition of carrageenan-induced paw edema at 10 mg/kg, ip daily dosed 30 mins after carrageenan challenge and measured 74 hrs carrageenan challenge and 2 hrs post last dose by caliper method relative to control. In kind it is functional. A digest of the protocol:
(§2)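 Female C57BL/6J mice, five per group; 50 μL λ-carrageenan (1% w/v in saline) injected subcutaneously into one hind paw, 50 μL saline into the other as non-inflamed control. Vehicle-only i.p. controls. Sacrifice 74 h after challenge and 2 h after last dose. Paw thickness measured palm to back with caliper. Edema = injected minus contralateral paw. Suppression % = treated versus control group.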
(In general: The carrageenan paw model is a standard test of acute inflammation.)

In data set [4] the target is C-X-C chemokine receptor type 4 (Homo sapiens) (UniProt P61073). In words: Potency index, Ratio of EC for AMD3100 to EC for test compound for inhibition of biotinylated TN14003 binding to CXCR4 in human MDA-MB-231 cells preincubated for 10 mins followed by biotinylated-TN14003 addition measured after 30 mins by streptavidin-rhodamine staining based fluorescence microscopic analysis. It counts as cell-based.
Chain of C-X-C chemokine receptor type 4 (Homo sapiens) (P61073 whole entry): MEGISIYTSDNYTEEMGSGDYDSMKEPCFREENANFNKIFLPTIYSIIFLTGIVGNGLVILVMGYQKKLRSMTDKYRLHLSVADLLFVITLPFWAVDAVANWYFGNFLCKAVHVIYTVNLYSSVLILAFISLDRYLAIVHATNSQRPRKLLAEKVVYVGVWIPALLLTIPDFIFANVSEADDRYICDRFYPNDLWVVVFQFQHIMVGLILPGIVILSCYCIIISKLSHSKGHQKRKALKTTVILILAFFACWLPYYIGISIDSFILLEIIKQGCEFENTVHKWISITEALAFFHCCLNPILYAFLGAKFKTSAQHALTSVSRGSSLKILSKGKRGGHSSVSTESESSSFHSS

Data set [5] relates to Mus musculus. Nature of the data set: Antiinflammatory activity in C57BL/6J mouse assessed as reduction of carrageenan-induced inflammation and tissue damage in paw by measuring edema volume and thickness at 10 mg/kg, ip daily dosed 30 mins after carrageenan challenge and measured 74 hrs carrageenan challenge and 2 hrs post last dose by H and E staining based histopathological analysis. In kind it is functional, organism-based.

Data set [6] relates to Mus musculus. In words: Antiinflammatory activity in C57BL/6J mouse assessed as reduction in carrageenan-induced accumulation of inflammatory cells in paw tissue at 10 mg/kg, ip daily dosed 30 mins after carrageenan challenge and measured 74 hrs carrageenan challenge and 2 hrs post last dose by H and E staining based histopathological analysis. In kind it is functional, organism-based.

A short description of data set [7]: Half life in Sprague-Dawley rat at 10 mg/kg, ig measured for 5 min to 6 hrs by LC/MS/MS analysis. It counts as ADME, organism-based. The note with it: in vivo, po. A digest of the protocol:
(§3)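 Two male SD rats given 10 mg/kg intragastrically in 10% DMSO/90% PBS. Blood drawn at 5, 15, 30 min and 1, 2, 4, 6 h, centrifuged 4000 rpm for 5 min at 4 °C. Protein precipitation, then LC/MS/MS in SRM mode with internal standard. Parameters from noncompartmental analysis of plasma concentration-time data.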

Data set [8] can be described thus: Tmax in Sprague-Dawley rat at 10 mg/kg, ig measured for 5 min to 6 hrs by LC/MS/MS analysis. The conditions noted are these: in vivo, po. It counts as ADME, organism-based. A digest of the protocol: as §3
For a further data set, the system named is MDA-MB-231. In words: Cytotoxicity against human MDA-MB-231 cells at 100 uM incubated for 24 hrs by CellTiter-96AQ based MTT assay. In kind it is cell-based. The conditions noted are these: mda-mb-231, 24 h. An outline of the steps: (§4)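 Cells seeded at 3000 per well and grown 24 h at 37 °C in CO₂. Treated with compound for 24 h at 37 °C, top concentration 100 μM. CellTiter 96AQ reagent added for 2 h more, then absorbance read at 490 nm.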
A general note: Tetrazolium assays rely on reduction of a dye to a coloured formazan, in cell work by metabolically active cells.

In a further data set the test system is SK-BR-3. In words: Cytotoxicity against human SKBR3 cells at 100 uM incubated for 24 hrs by CellTiter-96AQ based MTT assay. The conditions noted are these: sk-br-3, 24 h. In kind it is cell-based. An outline of the steps: as §4
The test system of a further data set is MCF-10A. In words: Cytotoxicity against human MCF10A cells at 100 uM incubated for 24 hrs by CellTiter-96AQ based MTT assay. In kind it is cell-based. An outline of the steps: as §4
The subject of data set [9] is Mus musculus. Nature of the data set: Antiinflammatory activity against carrageenan-induced paw oedema in C57BL/6J mouse assessed as hind paw thickness at 10 mg/kg, ip daily dosed 30 mins after carrageenan challenge and measured 74 hrs carrageenan challenge and 2 hrs post last dose by caliper method (reference value: 3.05 millimeter). It counts as functional. An outline of the steps:
as §2

Data set [10] relates to Mus musculus. Nature of the data set: Antiinflammatory activity against carrageenan-induced paw oedema in C57BL/6J mouse assessed as paw swollen thickness at 10 mg/kg, ip daily dosed 30 mins after carrageenan challenge and measured 74 hrs carrageenan challenge and 2 hrs post last dose by caliper method (reference value: 0.68 millimeter). It counts as functional. A digest of the protocol: as §2

Data set [11] deals with C-X-C chemokine receptor type 4 (Homo sapiens) (UniProt P61073). In words: Inhibition of CXCR4-mediated chemotaxis in human MDA-MB-231 cells assessed as reduction in CXCL12alpha-induced cell invasion incubated for 22 hrs by hematoxylin/eosin dye-based matrigel assay relative to control. The note with it: concentration not given here. An outline of the steps: as §1

A word on the inhibition: it is the change of the read-out against control, counted positive when it falls. What is called inhibition in vivo is how much of the control response was suppressed. For the compound `O=C(NCc1ccc(CNS(=O)(=O)c2ccc(CN3CCOCC3)cc2)cc1)c1ccc(F)cc1`, in [1], the EC turned out to be 10 nM. In addition, in data set [2], the inhibition was determined as 82%. The inhibition in vivo at 10 mg/kg with Mus musculus [3] was found to be 20%. Besides, the Ratio in data set [4] worked out at 100.
In [1], `Cc1ccccc1S(=O)(=O)NCc1ccc(CNC(=O)c2ccc(F)cc2)cc1` came in with an EC of 100 nM.
The compound `O=C(NCc1ccc(CNS(=O)(=O)c2cccc(Cl)c2)cc1)c1ccc(F)cc1` came in with an EC in data set [1] of 1 nM. For the same compound, the inhibition in data set [2] turned out to be 95%. Further, in the data set with Mus musculus [3], the inhibition in vivo at 10 mg/kg was determined as 20%.
With `Cc1ccc(S(=O)(=O)NCc2ccc(CNC(=O)c3ccc(F)cn3)cc2)cc1`, the EC in [1] turned out to be 1000 nM.
The compound `O=C(NCc1ccc(CNS(=O)(=O)c2cccc(F)c2)cc1)c1ccc(F)cc1` yielded an EC in data set [1] of 1000 nM.
The Tmax is the time from dosing to the highest level. Consider `O=C(NCc1ccc(CNS(=O)(=O)c2ccc3c(c2)CCO3)cc1)c1ccc(F)cc1`, for which the inhibition result with Mus musculus [5] and with Mus musculus [6] was “Active” throughout. In data set [1], this compound had an EC of 10 nM. In addition, the inhibition in data set [2] was 83%. Also, in the data set on Mus musculus [3], the inhibition in vivo at 10 mg/kg stood at 43%. In [7], this compound gave a t1/2 of 4.77 h. Besides, the Tmax in data set [8] was determined as 0.25 h. The Activity result was “Non-Toxic” in the data set on MDA-MB-231; “Non-Toxic” in the data set on SK-BR-3; “Non-Toxic” with MCF-10A; 2.64 mm in the data set on Mus musculus [9]; 0.21 mm in the data set with Mus musculus [10].
Compound `O=C(NCc1ccc(CNS(=O)(=O)c2ccc(Cl)cc2)cc1)c1ccc(F)cc1` had an EC in [1] of 100 nM.
Take `O=C(NCc1ccc(CNS(=O)(=O)c2cccc3ccccc23)cc1)c1ccc(F)cc1`: the EC in data set [1] was 1000 nM.
In data set [1], `O=C(NCc1ccc(CNS(=O)(=O)c2ccc([N+](=O)[O-])cc2)cc1)c1ccc(F)cc1` yielded an EC of 1000 nM.
In turn, `O=C(NCc1ccc(CNS(=O)(=O)c2ccc(-c3ccc(F)cc3)cc2)cc1)c1ccc(F)cc1` had an EC in data set [1] of 100 nM.
Turning to `O=C(NCc1ccc(CNS(=O)(=O)c2cccnc2)cc1)c1ccc(F)cc1`, the EC in data set [1] amounted to 1000 nM.
The compound `O=C(NCc1ccc(CNS(=O)(=O)c2ccccc2Cl)cc1)c1ccc(F)cc1` registered an EC in data set [1] of 1000 nM.
The compound `O=C(NCc1ccc(CNS(=O)(=O)c2ccc(CN3CCCC3)cc2)cc1)c1ccc(F)cc1` showed an EC in data set [1] of 1 nM. Moreover, the inhibition in data set [2] was 92%. Besides, the inhibition in vivo at 10 mg/kg in the data set on Mus musculus [3] worked out at 20%. For the same compound, the Ratio in [4] came out at 1000.
Turning to `O=C(NCc1ccc(CNS(=O)(=O)c2cccc(C(F)(F)F)c2)cc1)c1ccc(F)cc1`, in [1], the EC came to 100 nM. Moreover, the inhibition in [2] is 93%. Besides, the inhibition in vivo at 10 mg/kg with Mus musculus [3] was found to be 20%.
With `Cc1ccc(S(=O)(=O)NCc2ccc(CNC(=O)c3ccc(F)cc3)cc2)cc1`, in data set [11], the inhibition was 65%. Further, in the data set with Mus musculus [3], the inhibition in vivo at 10 mg/kg is 30%.
The compound `O=C(NCc1ccc(CNS(=O)(=O)c2ccc(F)c(F)c2)cc1)c1ccc(F)cc1` had an EC in data set [1] of 10 nM.
Turning to `CCN(CC)Cc1ccc(S(=O)(=O)NCc2ccc(CNC(=O)c3ccc(F)cc3)cc2)cc1`, the EC in data set [1] was 1 nM. In addition, in data set [4], the Ratio amounted to 1000.
Regarding `O=C(NCc1ccc(CNS(=O)(=O)c2ccccc2F)cc1)c1ccc(F)cc1`, the EC in data set [1] is 10 nM.
Still for that read-out and setting: as for `Cc1cccc(S(=O)(=O)NCc2ccc(CNC(=O)c3ccc(F)cc3)cc2)c1`, the figure is 1 nM; as for `Cc1ccc(S(=O)(=O)NCc2ccc(CNC(=O)c3ccc(F)nc3)cc2)cc1`, more than 1000 nM.
Still for that read-out and setting: to `O=C(NCc1ccc(CNS(=O)(=O)c2ccc(F)cc2)cc1)c1ccc(F)cc1` belongs 1 nM.

Values taken from ChEMBL document CHEMBL4346702, “Development of CXCR4 modulators based on the lead compound RB-108” (Eur J Med Chem, 2019).
